# Results from ChEMBL document CHEMBL4732107, “Synthesis and anticancer activity evaluation of naphthalene-substituted triazole spirodienones” (Eur J Med Chem, 2021).
# Activity calls are given as the source filed them. No cut-off for these calls is given here.
# Tests used:
# 4T1 [1] = assay: Induction of apoptosis in mouse 4T1 cells implanted in mouse at 2 mg/kg, ip administered daily for 12 days measured post last dose by H and E staining based microscopic analysis; assay type: functional, organism-based; details: time 12.0 day
# Method in brief: (§1)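 Orthotopic 4T1-bearing mice (n = 6 per group) were dosed i.p. daily with vehicle, compound at 1 or 2 mg/kg, or doxorubicin at 1 mg/kg. At the end of treatment, tumors and major organs (liver, spleen) were harvested and photographed. Sections were H&E stained and examined by microscope.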
# Aurora kinase A = molecular target: T1, Aurora kinase A (Homo sapiens, UniProt O14965); assay: Inhibition of AURKA (unknown origin)
# T1 sequence (O14965 whole entry): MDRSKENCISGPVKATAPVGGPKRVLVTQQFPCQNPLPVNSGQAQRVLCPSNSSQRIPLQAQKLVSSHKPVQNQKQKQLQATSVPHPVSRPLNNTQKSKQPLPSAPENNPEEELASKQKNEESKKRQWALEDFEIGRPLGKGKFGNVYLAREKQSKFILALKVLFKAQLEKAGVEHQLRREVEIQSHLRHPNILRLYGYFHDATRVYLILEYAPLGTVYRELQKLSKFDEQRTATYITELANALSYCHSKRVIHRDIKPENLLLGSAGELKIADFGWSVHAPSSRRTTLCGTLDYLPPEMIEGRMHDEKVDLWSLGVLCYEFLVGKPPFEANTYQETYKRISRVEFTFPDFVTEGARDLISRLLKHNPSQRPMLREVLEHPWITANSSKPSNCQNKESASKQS
# Method in brief: (§2)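 Kinase inhibition was measured in two independent repeats, and IC50 is reported as their average with SD.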
# [2] = Acute toxicity in ip dosed Kunming mouse administered as single dose; assay type: organism-based; details: in vivo
# Method in brief: (§3)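 Kunming mice in four groups (n = 8, half male, half female) got one intraperitoneal dose of 10, 20 or 40 mg/kg, or vehicle. Body weights were recorded daily after dosing. Eyes, skin and fur were checked for clinical signs. Mortality was recorded. Mice were dissected to look for ascites and to assess liver volume.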
# 4T1 [3] = assay: Antitumor activity against mouse 4T1 cells implanted in mouse assessed as tumor growth inhibition at 1 mg/kg, ip administered daily for 12 days relative to control; assay type: functional; details: 4T1, ip, 288 h, time 12 day, read-out: TGI
# Method in brief: (§4)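 Mice bearing orthotopic 4T1 tumors were randomized into 4 groups (n = 6) once tumors reached about 100 mm2. Groups received vehicle, test compound at 1 or 2 mg/kg, or doxorubicin at 1 mg/kg, given i.p. every day. Body weight and tumor volume were recorded daily. Tumors were excised and weighed at the end, and inhibition was calculated against the saline control.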
# MDA-MB-231 [4] = assay: Induction of apoptosis in human MDA-MB-231 cells assessed as late apoptotic cells at 1 uM measured after 24 hrs by annexin V-FITC/propidium iodide staining based flow cytometry (reference value: 2.84%); assay type: functional
# [5] = Acute toxicity in Kunming mouse assessed as body weight loss at 40 mg/kg, ip administered as single dose; assay type: organism-based; details: in vivo; method in brief: as §3
# [6] = Acute toxicity in Kunming mouse assessed as clinical change in fur at 40 mg/kg, ip administered as single dose; assay type: organism-based; details: in vivo; method in brief: as §3
# [7] = Acute toxicity in Kunming mouse assessed as clinical change in skin at 40 mg/kg, ip administered as single dose; assay type: organism-based; details: in vivo; method in brief: as §3
# HeLa = assay: Antiproliferative activity against human HeLa cells assessed as reduction in cell viability measured after 5 days by beckman coulter counting method; assay type: functional, cell-based; details: 120 h
# MDA-MB-231 [8] = assay: Induction of apoptosis in human MDA-MB-231 cells assessed as viable cells at 1 uM measured after 24 hrs by annexin V-FITC/propidium iodide staining based flow cytometry (reference value: 90.9%); assay type: functional; details: read-out: Activity
# MDA-MB-231 [9] = assay: Induction of apoptosis in human MDA-MB-231 cells assessed as necrotic cells at 0.1 uM measured after 24 hrs by annexin V-FITC/propidium iodide staining based flow cytometry (reference value: 4.74%); assay type: functional
# MDA-MB-231 [10] = assay: Induction of apoptosis in human MDA-MB-231 cells assessed as necrotic cells at 1 uM measured after 24 hrs by annexin V-FITC/propidium iodide staining based flow cytometry (reference value: 4.74%); assay type: functional
# 4T1 [11] = assay: Antitumor activity against mouse 4T1 cells implanted in mouse assessed as reduction in tumor weight at 1 to 2 mg/kg, ip administered daily for 12 days; assay type: functional, organism-based; details: dose 1-2 mg/kg, time 12.0 day; method in brief: as §4
# MDA-MB-231 [12] = assay: Cell cycle arrest in human MDA-MB-231 cells assessed as accumulation at G2 phase at 1 uM measured after 24 hrs by propidium iodide staining based flow cytometry (reference value: 5.77%); assay type: functional
# Method in brief: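 MDA-MB-231 cells were seeded at 5 × 10^5 cells/mL and treated for 24 h. They were then trypsinized and washed twice in cold PBS. Cells were resuspended in PBS, stained with PI for 15 min at room temperature in the dark, and analyzed by flow cytometry.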
# [13] = Acute toxicity in Kunming mouse assessed as mortality at 10 to 40 mg/kg, ip administered as single dose; assay type: organism-based; details: in vivo, dose 10-40 mg/kg; method in brief: as §3
# MDA-MB-231 [14] = assay: Antiproliferative activity against human MDA-MB-231 cells assessed as reduction in cell viability measured after 5 days by beckman coulter counting method; assay type: functional, cell-based; details: MDA-MB-231, 120 h
# MDA-MB-231 [15] = assay: Cell cycle arrest in human MDA-MB-231 cells assessed as accumulation at S phase at 1 uM measured after 24 hrs by propidium iodide staining based flow cytometry (reference value: 19.84%); assay type: functional
# [16] = Toxicity in mouse implanted with mouse 4T1 cells assessed as change in body weight at 1 to 2 mg/kg, ip administered daily for 12 days measured daily during compound dosing; assay type: organism-based; details: in vivo, 288 h, dose 1-2 mg/kg, time 12 day; method in brief: as §4
# [17] = Toxicity in mouse implanted with mouse 4T1 cells assessed as extramedullary hematopoiesis in spleen at 2 mg/kg, ip administered daily for 12 days measured post last dose by H and E staining based microscopic analysis; assay type: organism-based; details: in vivo, 288 h, time 12 day; method in brief: as §1
# [18] = Acute toxicity in Kunming mouse assessed as decrease in liver volume at 40 mg/kg, ip administered as single dose; assay type: organism-based; details: in vivo; method in brief: as §3
# [19] = molecular target: Mitogen-activated protein kinase 10 (Homo sapiens, UniProt P53779); assay: Inhibition of MAPK10 (unknown origin); method in brief: as §2
# [20] = Acute toxicity in Kunming mouse assessed as development of ascites at 40 mg/kg, ip administered as single dose; assay type: organism-based; details: in vivo; method in brief: as §3
# MDA-MB-231 [21] = assay: Induction of apoptosis in human MDA-MB-231 cells measured after 24 hrs by annexin V-FITC/propidium iodide staining based flow cytometry; assay type: functional, cell-based; details: dose 0.1-1 µM
# A549 = assay: Antiproliferative activity against human A549 cells assessed as reduction in cell viability measured after 5 days by beckman coulter counting method; assay type: functional, cell-based; details: A549, 120 h
# Method in brief: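 Cells kept in DMEM with 10% FBS, 4 mM glutamine, 1 mM sodium pyruvate, penicillin/streptomycin and amphotericin, at 37 °C in 5% CO2. Seeded at 20,000 per well, then exposed to 5 concentrations for 5 days, with DMSO as vehicle. Viable cells counted on a cell viability analyzer. Viability expressed as treated/vehicle count, and IC50 taken from dose-response curves.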
# [22] = Acute toxicity in Kunming mouse assessed as clinical change in eyes at 40 mg/kg, ip administered as single dose; assay type: organism-based; details: in vivo; method in brief: as §3
# [23] = molecular target: Tyrosine-protein kinase JAK2 (Homo sapiens, UniProt O60674); assay: Inhibition of JAK2 (unknown origin); method in brief: as §2
# Tyrosine-protein kinase JAK2, sequence (O60674 whole entry): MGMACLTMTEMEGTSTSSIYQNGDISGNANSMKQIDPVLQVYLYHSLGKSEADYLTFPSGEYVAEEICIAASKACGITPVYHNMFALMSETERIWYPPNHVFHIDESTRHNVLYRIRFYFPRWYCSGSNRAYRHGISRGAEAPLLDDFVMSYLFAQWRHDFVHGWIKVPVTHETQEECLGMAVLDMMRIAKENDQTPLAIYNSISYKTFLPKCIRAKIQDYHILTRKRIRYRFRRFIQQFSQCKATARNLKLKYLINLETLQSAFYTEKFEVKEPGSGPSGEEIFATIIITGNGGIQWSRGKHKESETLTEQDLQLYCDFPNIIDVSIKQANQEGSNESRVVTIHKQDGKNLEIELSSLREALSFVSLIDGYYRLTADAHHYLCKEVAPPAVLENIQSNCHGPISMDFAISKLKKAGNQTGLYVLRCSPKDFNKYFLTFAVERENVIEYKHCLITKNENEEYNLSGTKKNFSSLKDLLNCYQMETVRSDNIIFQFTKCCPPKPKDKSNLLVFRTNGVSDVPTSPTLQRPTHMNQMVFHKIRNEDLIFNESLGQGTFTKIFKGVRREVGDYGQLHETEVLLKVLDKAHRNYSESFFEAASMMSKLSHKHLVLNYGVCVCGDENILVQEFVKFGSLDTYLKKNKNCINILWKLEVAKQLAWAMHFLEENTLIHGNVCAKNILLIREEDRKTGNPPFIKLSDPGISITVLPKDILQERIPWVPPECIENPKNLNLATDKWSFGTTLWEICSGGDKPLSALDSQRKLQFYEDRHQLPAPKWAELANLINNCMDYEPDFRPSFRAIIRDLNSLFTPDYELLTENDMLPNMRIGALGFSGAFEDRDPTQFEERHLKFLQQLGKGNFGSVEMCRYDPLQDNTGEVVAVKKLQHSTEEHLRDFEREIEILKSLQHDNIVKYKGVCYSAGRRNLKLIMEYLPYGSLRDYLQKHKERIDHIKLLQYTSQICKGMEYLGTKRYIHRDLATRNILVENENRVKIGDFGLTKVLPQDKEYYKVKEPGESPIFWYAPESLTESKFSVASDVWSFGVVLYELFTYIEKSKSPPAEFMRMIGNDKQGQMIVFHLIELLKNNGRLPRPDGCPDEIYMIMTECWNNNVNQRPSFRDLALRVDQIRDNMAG
# Mitogen-activated protein kinase 10, sequence (P53779 whole entry): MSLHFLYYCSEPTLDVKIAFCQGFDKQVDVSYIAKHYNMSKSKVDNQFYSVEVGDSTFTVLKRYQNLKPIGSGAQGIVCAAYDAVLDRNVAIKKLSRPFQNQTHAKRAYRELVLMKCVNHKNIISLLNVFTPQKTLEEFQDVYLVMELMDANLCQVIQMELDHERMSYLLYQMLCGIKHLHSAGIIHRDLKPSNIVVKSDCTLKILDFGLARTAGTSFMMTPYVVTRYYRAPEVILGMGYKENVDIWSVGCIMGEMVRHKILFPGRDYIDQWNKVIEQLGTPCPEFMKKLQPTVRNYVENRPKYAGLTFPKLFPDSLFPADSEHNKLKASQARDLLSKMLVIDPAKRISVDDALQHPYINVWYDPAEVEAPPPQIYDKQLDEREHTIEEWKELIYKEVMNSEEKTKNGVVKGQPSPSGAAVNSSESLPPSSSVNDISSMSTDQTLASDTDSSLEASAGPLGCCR
smiles,measurement,setting,value
O=C1C=CC2(C=C1)OCC(=O)N2c1nc(-c2cccc3ccccc23)nn1-c1ccccc1,Activity,4T1 [1],Active
same,IC50,Aurora kinase A,> 100000 nM
same,MTD,[2],> 40 mg/kg
same,inhibition in vivo at 1 mg/kg,4T1 [3],18.2%
same,Activity,MDA-MB-231 [4],29%
same,Activity,[5],Toxic
same,Activity,[6],Non-Toxic
same,Activity,[7],Non-Toxic
same,IC50,HeLa,70 nM
same,viability at 1 µM,MDA-MB-231 [8],35.7%
same,Activity,MDA-MB-231 [9],5.16%
same,Activity,MDA-MB-231 [10],13.1%
same,Activity,4T1 [11],Active
same,Activity,MDA-MB-231 [12],23.87%
same,Activity,[13],Non-Toxic
same,IC50,MDA-MB-231 [14],50 nM
same,Activity,MDA-MB-231 [15],36.99%
same,Activity,[16],Non-Toxic
same,Activity,[17],Toxic
same,Activity,[18],Toxic
same,IC50,[19],> 100000 nM
same,Activity,[20],Toxic
same,Activity,MDA-MB-231 [21],Dose-dependent effect
same,IC50,A549,80 nM
same,Activity,[22],Non-Toxic
same,IC50,[23],59000 nM
